Tests used:
HT-29 [1] = assay: Antiproliferative activity against human HT-29 cells after 2 days by MTT assay; format: functional, cell-based; details: HT-29, 48 h
Method in brief: (§1)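 Cells (5×10^3 per well) in DMEM with 10% FBS, glucose, glutamine and antibiotics were exposed to serial dilutions (stocks in DMSO) for 2 days at 37 °C, 5% CO2. MTT was added for 3 h, formazan was dissolved in DMSO and absorbance read at 490 nm. Viability was taken as % of untreated cells. IC50 was read graphically from three independent experiments.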

MCF7 = assay: Antiproliferative activity against human MCF7 cells after 2 days by MTT assay; format: functional, cell-based; details: MCF7, 48 h; method in brief: as §1
HeLa = assay: Antiproliferative activity against human HeLa cells after 2 days by MTT assay; format: functional, cell-based; details: 48 h; method in brief: as §1
HEK293 = assay: Antiproliferative activity against human HEK293 cells after 2 days by MTT assay; format: cell-based; details: HEK293, 48 h; method in brief: as §1
HT-29 [2] = assay: Induction of apoptosis in human HT-29 cells assessed as viable cells at 25 nM after 48 hrs by Annexin V-FITC staining-based flow cytometric analysis (reference value: 82 +/- 1%); format: functional; details: HT-29, 48 h, read-out: Activity
HT-29 [3] = assay: Induction of apoptosis in human HT-29 cells assessed as apoptotic cells at 25 nM after 48 hrs by Annexin V-FITC staining-based flow cytometric analysis (reference value: 13 +/- 3%); format: functional
HT-29 [4] = assay: Induction of apoptosis in human HT-29 cells assessed as necrotic cells at 25 nM after 48 hrs by Annexin V-FITC staining-based flow cytometric analysis (reference value: 2 +/- 6%); format: functional
HT-29 [5] = assay: Induction of apoptosis in human HT-29 cells assessed as viable cells at 20 nM after 48 hrs by Annexin V-FITC staining-based flow cytometric analysis (reference value: 82 +/- 1%); format: functional; details: HT-29, 48 h, read-out: Activity
HT-29 [6] = assay: Induction of apoptosis in human HT-29 cells assessed as apoptotic cells at 20 nM after 48 hrs by Annexin V-FITC staining-based flow cytometric analysis (reference value: 13 +/- 3%); format: functional
HT-29 [7] = assay: Induction of apoptosis in human HT-29 cells assessed as necrotic cells at 20 nM after 48 hrs by Annexin V-FITC staining-based flow cytometric analysis (reference value: 2 +/- 6%); format: functional
HT-29 [8] = assay: Induction of apoptosis in human HT-29 cells assessed as viable cells at 15 nM after 48 hrs by Annexin V-FITC staining-based flow cytometric analysis (reference value: 82 +/- 1%); format: functional; details: HT-29, 48 h, read-out: Activity
HT-29 [9] = assay: Induction of apoptosis in human HT-29 cells assessed as apoptotic cells at 15 nM after 48 hrs by Annexin V-FITC staining-based flow cytometric analysis (reference value: 13 +/- 3%); format: functional
HT-29 [10] = assay: Induction of apoptosis in human HT-29 cells assessed as necrotic cells at 15 nM after 48 hrs by Annexin V-FITC staining-based flow cytometric analysis (reference value: 2 +/- 6%); format: functional
HT-29 [11] = assay: Effect on c-MYC gene expression in human HT-29 cells assessed as c-MYC level at 15 nM after 48 hrs by RT-qPCR analysis; format: functional
Method in brief: (§2)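 HT-29 cells at 70–80% confluence were seeded at 1.5×10^5 per well and left 24 h, then treated 48 h, with DMSO as control. Total RNA was extracted and VEGF-A, c-Myc and hTERT were quantified by TaqMan qPCR, normalized to β-actin and to living cell number. Results are % expression versus control, at least three measurements.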

HT-29 [12] = assay: Effect on hTERT gene expression in human HT-29 cells assessed as hTERT level at 15 nM after 48 hrs by RT-qPCR analysis; format: functional; method in brief: as §2
HT-29 [13] = assay: Effect on VEGF gene expression in human HT-29 cells assessed as VEGF level at 15 nM after 48 hrs by RT-qPCR analysis; format: functional; method in brief: as §2
HT-29 [14] = assay: Effect on c-MYC protein expression in human HT-29 cells assessed as c-MYC level at 15 nM after 48 hrs by ELISA; format: functional
Method in brief: (§3)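 HT-29 cells (1.5×10^5 per well, 24 h pre-culture) were treated 48 h and washed in PBS. They were lysed in Tris pH 7.4 buffer with detergents, phosphatase inhibitors, PMSF and protease inhibitors. Lysates were adjusted to 200 µg/mL protein (Bradford) and total c-Myc or VEGFR-2 was measured by sandwich ELISA kit. Values are % of DMSO control, ≥3 measurements.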

HT-29 [15] = assay: Effect on VEGFR2 protein expression in human HT-29 cells assessed as VEGFR2 level at 15 nM after 48 hrs by ELISA; format: functional; method in brief: as §3
HT-29 [16] = assay: Effect on VEGF protein expression in human HT-29 cells assessed as secreted VEGF level in culture media at 15 nM after 48 hrs by ELISA
HT-29 [17] = assay: Induction of apoptosis in human HT-29 cells assessed as viable cells at 5 nM after 48 hrs by Annexin V-FITC staining-based flow cytometric analysis (reference value: 82 +/- 1%); format: functional; details: HT-29, 48 h, read-out: Activity
HT-29 [18] = assay: Induction of apoptosis in human HT-29 cells assessed as apoptotic cells at 5 nM after 48 hrs by Annexin V-FITC staining-based flow cytometric analysis (reference value: 13 +/- 3%); format: functional
HT-29 [19] = assay: Induction of apoptosis in human HT-29 cells assessed as necrotic cells at 5 nM after 48 hrs by Annexin V-FITC staining-based flow cytometric analysis (reference value: 2 +/- 6%); format: functional
HT-29 [20] = assay: Effect on c-MYC gene expression in human HT-29 cells assessed as c-MYC level at 5 nM after 48 hrs by RT-qPCR analysis; format: functional; method in brief: as §2
HT-29 [21] = assay: Effect on hTERT gene expression in human HT-29 cells assessed as hTERT level at 5 nM after 48 hrs by RT-qPCR analysis; format: functional; method in brief: as §2
HT-29 [22] = assay: Effect on VEGF gene expression in human HT-29 cells assessed as VEGF level at 5 nM after 48 hrs by RT-qPCR analysis; format: functional; method in brief: as §2
HT-29 [23] = assay: Effect on c-MYC protein expression in human HT-29 cells assessed as c-MYC level at 5 nM after 48 hrs by ELISA; format: functional; method in brief: as §3
HT-29 [24] = assay: Effect on VEGFR2 protein expression in human HT-29 cells assessed as VEGFR2 level at 5 nM after 48 hrs by ELISA; format: functional; method in brief: as §3
HT-29 [25] = assay: Effect on VEGF protein expression in human HT-29 cells assessed as secreted VEGF level in culture media at 5 nM after 48 hrs by ELISA

SMILES: COc1cc2c(c(OC)c1OC)-c1ccc(OC)c(=O)cc1[C@@H](NC(=O)Nc1ccccc1C)CC2
- IC50 (HT-29 [1]): 26 nM
- IC50 (MCF7): 119 nM
- IC50 (HeLa): 32 nM
- IC50 (HEK293): 44 nM
- viability at 0.025 µM (HT-29 [2]): 64%
- Activity (HT-29 [3]): 34%
- Activity (HT-29 [4]): 2%

SMILES: COc1cc2c(c(OC)c1OC)-c1ccc(OC)c(=O)cc1[C@@H](NC(=O)Nc1c(C)cccc1C)CC2
- IC50 (HT-29 [1]): 130 nM
- IC50 (MCF7): 240 nM
- IC50 (HeLa): 242 nM
- IC50 (HEK293): 218 nM

SMILES: COc1cc2c(c(OC)c1OC)-c1ccc(OC)c(=O)cc1[C@@H](NC(=O)Nc1ccc3ccccc3c1)CC2
- IC50 (HT-29 [1]): 8 nM
- IC50 (MCF7): 10 nM
- IC50 (HeLa): 7 nM
- IC50 (HEK293): 7 nM

SMILES: COc1cc2c(c(OC)c1OC)-c1ccc(OC)c(=O)cc1[C@@H](NC(=O)Nc1c(Cl)cc(F)cc1Cl)CC2
- IC50 (HT-29 [1]): 30 nM
- IC50 (MCF7): 14 nM
- IC50 (HeLa): 20 nM
- IC50 (HEK293): 92 nM

SMILES: COc1cc2c(c(OC)c1OC)-c1ccc(OC)c(=O)cc1[C@@H](NC(=O)Nc1cc(C(F)(F)F)cc(C(F)(F)F)c1)CC2
- IC50 (HT-29 [1]): 2600 nM
- IC50 (MCF7): 1800 nM
- IC50 (HeLa): 1700 nM
- IC50 (HEK293): 1500 nM
- viability at 0.02 µM (HT-29 [5]): 96%
- Activity (HT-29 [6]): 4%
- Activity (HT-29 [7]): 1%

SMILES: COc1cc2c(c(OC)c1OC)-c1ccc(OC)c(=O)cc1[C@@H](NC(=O)Nc1ccc(F)cc1C)CC2
- IC50 (HT-29 [1]): 14 nM
- IC50 (MCF7): 10 nM
- IC50 (HeLa): 21 nM
- IC50 (HEK293): 65 nM
- viability at 0.015 µM (HT-29 [8]): 73%
- Activity (HT-29 [9]): 26%
- Activity (HT-29 [10]): 1%
- Activity (HT-29 [11]): 65%
- Activity (HT-29 [12]): 68%
- Activity (HT-29 [13]): 63%
- Activity (HT-29 [14]): 110%
- Activity (HT-29 [15]): 62%
- Activity (HT-29 [16]): 90%

SMILES: COc1cc2c(c(OC)c1OC)-c1ccc(OC)c(=O)cc1[C@@H](NC(=O)Nc1ccc(Cl)cc1Cl)CC2
- IC50 (HT-29 [1]): 31 nM
- IC50 (MCF7): 24 nM
- IC50 (HeLa): 42 nM
- IC50 (HEK293): 32 nM

SMILES: COc1cc2c(c(OC)c1OC)-c1ccc(OC)c(=O)cc1[C@@H](NC(=O)Nc1ccc(F)cc1)CC2
- IC50 (HT-29 [1]): 5 nM
- IC50 (MCF7): 10 nM
- IC50 (HeLa): 10 nM
- IC50 (HEK293): 13 nM
- viability at 0.005 µM (HT-29 [17]): 51%
- Activity (HT-29 [18]): 47%
- Activity (HT-29 [19]): 2%
- Activity (HT-29 [20]): 52%
- Activity (HT-29 [21]): 70%
- Activity (HT-29 [22]): 59%
- Activity (HT-29 [23]): 105%
- Activity (HT-29 [24]): 63%
- Activity (HT-29 [25]): 55%

SMILES: COc1cc2c(c(OC)c1OC)-c1ccc(OC)c(=O)cc1[C@@H](NC(=O)Nc1ccc(F)cc1Cl)CC2
- IC50 (HT-29 [1]): 1.75 nM
- IC50 (MCF7): 1.2 nM
- IC50 (HeLa): 5 nM
- IC50 (HEK293): 1.7 nM
- viability at 0.005 µM (HT-29 [17]): 46%
- Activity (HT-29 [18]): 53%
- Activity (HT-29 [19]): 1%
- Activity (HT-29 [20]): 58%
- Activity (HT-29 [21]): 80%
- Activity (HT-29 [22]): 64%
- Activity (HT-29 [23]): 104%
- Activity (HT-29 [24]): 15%
- Activity (HT-29 [25]): 67%

SMILES: COc1ccc(NC(=O)N[C@H]2CCc3cc(OC)c(OC)c(OC)c3-c3ccc(OC)c(=O)cc32)cc1
- IC50 (HT-29 [1]): 4 nM
- IC50 (MCF7): 13 nM
- IC50 (HeLa): 6.5 nM
- IC50 (HEK293): 14 nM
- viability at 0.005 µM (HT-29 [17]): 64%
- Activity (HT-29 [18]): 35%
- Activity (HT-29 [19]): 1%
- Activity (HT-29 [20]): 55%
- Activity (HT-29 [21]): 91%
- Activity (HT-29 [22]): 70%
- Activity (HT-29 [23]): 61%
- Activity (HT-29 [24]): 95%
- Activity (HT-29 [25]): 44%

SMILES: COc1cc2c(c(OC)c1OC)-c1ccc(OC)c(=O)cc1[C@@H](NC(=O)Nc1ccccc1C#N)CC2
- IC50 (HT-29 [1]): 11 nM
- IC50 (MCF7): 11 nM
- IC50 (HeLa): 10 nM
- IC50 (HEK293): 11 nM
